Measured values taken from publication PMC3947091 (Molecular imaging and biology : MIB : the official …, 2014).
* marks the point of attachment. DOTA = O=C(O)CN1CCN(CC(=O)O)CCN(CC(=O)*)CCN(CC(=O)O)CC1; Cy5.5 = Cy5.5 near-infrared fluorescence dye

Tests used:
glioblastomas = details: 90 of 139 patients; white light comparison 47 (36 %) of 131 patients; cited from earlier work
U87-Luc tumors [1] = format: in vivo, nude mice; details: 10 μg
In short: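 Male nude mice (8–10 weeks) had 1×10⁶ U87-Luc cells implanted stereotaxically (3 mm deep, 1 mm right, 2.5 mm behind bregma). Tumor take was checked by bioluminescence on day 10 (iv d-luciferin 4 mg/kg). Cy5.5-labeled test probe or scrambled control, 10 μg, given by tail vein. NIR imaging at 1, 4 and 24 h (ex 675 nm, em 695–770 nm). Mice killed at each time point (n=4); organs weighed and imaged ex vivo. Manual ROI, photons/s/cm².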

U251-Luc tumors [2] = assay: NIR optical imaging, orthotopic U251-Luc tumors; format: in vivo, nude mice; details: 24 h after tail vein injection, 10 μg
In short: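 Orthotopic xenograft made with 3×10⁶ U251-Luc cells stereotaxically implanted in male nude mice (8–10 weeks; 3 mm deep, 1 mm right, 2.5 mm behind bregma). Bioluminescence check on day 10. Tail-vein injection of 10 μg Cy5.5-labeled probe (n=12). NIR imaging at 1, 4 and 24 h (ex 675 nm/30 nm bandwidth, em 695–770 nm); tissues analyzed ex vivo at 24 h. Manual ROI, photons/s/cm².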

U251-Luc tumors [3] = assay: μPET/CT imaging with blocking experiment, orthotopic U251-Luc tumors; format: in vivo, nude mice
In short: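 In orthotopic U251-Luc nude mice (n=3), ⁶⁴Cu-labeled probe (7.4 MBq, 0.5–1.0 μg) was given by tail vein, alone or with 50 μg/mouse of unlabeled probe for blocking. μPET/CT at 1 and 24 h. ROIs drawn on tumor, normal brain and a standard holding 1% of the injected dose. Tumor/normal-brain voxel intensity ratio taken from 3D ROIs, reported with SD; Student t test.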

U87-Luc tumors [4] = assay: μPET/CT imaging, orthotopic U87-Luc tumors; format: in vivo, nude mice; details: 1 and 24 h after tail vein injection, 7.4 MBq
In short: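 Orthotopic U87-Luc nude mice (n=4; 1×10⁶ cells implanted stereotaxically) received ⁶⁴Cu-labeled probe, 7.4 MBq (200 μCi, 0.5–1.0 μg), by tail vein. μPET/CT imaging at 1 and 24 h. Mean activities computed within ROIs drawn on tumor and normal brain, with a 1%-injected-dose standard placed beside the animal.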

[5] = tested on: U87-Luc tumors (EphB4, CD31 staining); assay: Fluorescence microscopy of excised brain sections, U87-Luc tumors; format: in vivo, nude mice; details: EphB4 expression only in tumor microvessels
In short: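 Brains with implanted tumor excised from probe-injected nude mice after μPET/CT, snap-frozen, cut at 4 μm. Sections fixed in 4% paraformaldehyde 20 min RT, blocked in 10% goat serum 30 min, and incubated overnight at 4 °C with rabbit anti-human EphB4 (1:100) and rat anti-mouse CD31 (1:50). Alexa 488/594 secondaries (1:500), DAPI counterstain, fluorescence microscopy.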

For `NCC(=O)CCC(=O)O` [5-aminolevulinic acid], the “Patients with completely resected glioblastoma” value (glioblastomas) is given as 65%.

With “Cy5.5-TNYL-RAWK-DOTA: TNYL-RAW with Cy5.5 at the N-terminus and DOTA at the C-terminus ({Cy5.5}-TNYLFSPNGPIARAWK(DOTA)-NH2)” the “Brain tumor uptake clearly shown in NIR fluorescence imaging” value (U87-Luc tumors [1]; U87-Luc tumors, 1, 4 and 24 h after intravenous injection) was “clearly shown”, the “Cy5.5 NIR fluorescence visualization of tumor in mouse brain” value (U87-Luc tumors [1]; U87-Luc, 24 h after tail vein injection) was “clearly visualized” and the “Cy5.5 NIR fluorescence visualization of tumor in mouse brain” value (U251-Luc tumors [2]) was “clearly visualized”.

In the case of “Cy5.5-TNYL-RAWK-^64Cu-DOTA: ^64Cu-labeled Cy5.5-TNYL-RAWK-DOTA, dual-labeled PET/optical probe ({Cy5.5}-TNYLFSPNGPIARAWK(DOTA)-NH2; also: DOTA holds 64Cu)”, the “μPET/CT visualization of tumors, with cold peptide” value (U251-Luc tumors [3]; 1 and 24 h, coinjected cold Cy5.5-TNYL-RAWK-DOTA 50 μg/mouse) is reported as “barely discernible”, the “μPET/CT visualization of tumors, absence of cold peptide” value (U251-Luc tumors [3]; 1 and 24 h after radiotracer injection, 7.4 MBq) is reported as “clearly visualized” and the “μPET/CT visualization of tumors” value (U87-Luc tumors [4]) is reported as “clearly visualized”. For the same compound, the “Binding site in tumor sections (Cy5.5 signal colocalization)” value [5] was “bound only to the tumor microvessels”.
